Results published in ChEMBL document CHEMBL4382261, “Onydecalins, Fungal Polyketides with Anti- Histoplasma and Anti-TRP Activity” (J Nat Prod, 2018).
Values after ≈ are worked out from the molar mass of the structure shown. Active and inactive are the calls of the source. The rule behind the calls is not given here.

Experiments:
[1] = target: Transient receptor potential cation channel subfamily M member 8 (Homo sapiens, UniProt Q7Z2W7); assay: Antagonist activity at human TRPM8 channel expressed in HEK293 cells assessed as inhibition of icilin-induced calcium flux by Fluo-4-AM dye based fluorescence assay; format: cell-based
Chain of Transient receptor potential cation channel subfamily M member 8 (Q7Z2W7 whole entry): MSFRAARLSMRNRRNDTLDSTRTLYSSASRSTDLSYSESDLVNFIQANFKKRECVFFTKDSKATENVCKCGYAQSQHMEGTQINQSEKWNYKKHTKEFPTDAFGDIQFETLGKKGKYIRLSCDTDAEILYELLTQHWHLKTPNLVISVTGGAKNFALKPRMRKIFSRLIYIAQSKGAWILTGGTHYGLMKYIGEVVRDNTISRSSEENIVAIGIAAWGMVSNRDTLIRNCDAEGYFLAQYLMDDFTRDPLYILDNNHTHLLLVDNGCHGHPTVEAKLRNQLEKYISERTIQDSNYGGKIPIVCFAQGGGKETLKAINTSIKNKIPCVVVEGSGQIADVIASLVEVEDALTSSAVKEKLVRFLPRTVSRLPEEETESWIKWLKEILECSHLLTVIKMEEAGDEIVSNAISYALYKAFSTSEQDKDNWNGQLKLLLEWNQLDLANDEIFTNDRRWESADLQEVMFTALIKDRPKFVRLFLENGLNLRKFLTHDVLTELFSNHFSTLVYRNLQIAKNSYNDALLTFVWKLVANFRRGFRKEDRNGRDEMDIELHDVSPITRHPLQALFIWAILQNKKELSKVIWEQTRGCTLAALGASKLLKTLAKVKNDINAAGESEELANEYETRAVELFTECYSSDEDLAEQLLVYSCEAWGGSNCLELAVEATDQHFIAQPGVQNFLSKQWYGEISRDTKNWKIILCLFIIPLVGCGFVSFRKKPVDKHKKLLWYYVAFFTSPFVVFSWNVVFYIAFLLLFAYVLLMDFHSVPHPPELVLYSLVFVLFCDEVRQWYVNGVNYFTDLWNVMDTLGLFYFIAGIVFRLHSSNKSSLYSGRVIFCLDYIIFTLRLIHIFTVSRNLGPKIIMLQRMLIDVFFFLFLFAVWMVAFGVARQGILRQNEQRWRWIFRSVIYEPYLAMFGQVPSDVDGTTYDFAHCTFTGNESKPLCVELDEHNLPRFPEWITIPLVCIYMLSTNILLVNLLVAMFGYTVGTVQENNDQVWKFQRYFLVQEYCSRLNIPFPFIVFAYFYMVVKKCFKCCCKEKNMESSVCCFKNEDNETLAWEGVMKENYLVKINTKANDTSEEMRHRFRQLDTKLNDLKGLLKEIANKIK
In short: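 Stable human TRPM8 HEK-293 cells, grown in DMEM:F12 with 5% FBS and Geneticin on gelatin-coated plates, were loaded with Fluo-4 AM for 60 min at 37 °C. Compounds were added 30 min before reading in LHC-9 with 1 mM probenecid and 0.75 mM trypan red. Icilin 50 µM was the agonist. Signal was normalized to the maximal agonist response, and IC50 came from 8-point curves with n=2–3.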

Histoplasma capsulatum = assay: Antifungal activity against Histoplasma capsulatum G217B after 10 to 14 days by microscopic method; format: functional
In short: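 G217B yeast-phase cells were grown in brain-heart infusion for 3 days at 37 °C under 5% CO2, then used at 1×10⁴ cells/mL final in RPMI. Twofold dilutions were tested at 64 to 0.125 µg/mL final; itraconazole (16 µg/mL downward) and amphotericin B (16 to 0.008 µg/mL) were diluted similarly. Plates were incubated 10–14 days at 37 °C under 5% CO2, with vehicle controls.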

Candida albicans = assay: Antifungal activity against Candida albicans SC5314 at 0.25 to 64 ug/ml after 48 hrs by microscopic method; format: functional, organism-based
In short: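 SC5314 yeast grown overnight in YPD at 30 °C were counted by hemocytometer and used at 1×10⁴ cells/mL final in YPD. Twofold compound dilutions from DMSO stocks were tested at 64 to 0.125 µg/mL final, incubated 48 h at 30 °C, with DMSO-only and untreated controls.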

Aspergillus fumigatus = assay: Antifungal activity against Aspergillus fumigatus Af293 at 0.25 to 64 ug/ml after 48 hrs by microscopic method; format: functional, organism-based
In short: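 Af293 spores in RPMI with 0.1% Tween-80 were counted by hemocytometer and used at 1×10⁴ spores/mL final. Twofold compound dilutions in RPMI from DMSO stocks were tested at 64 to 0.125 µg/mL final in 96-well plates at 37 °C for 48 h, alongside DMSO-only and untreated controls.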

[2] = target: Transient receptor potential cation channel subfamily V member 1 (Homo sapiens, UniProt Q8NER1); assay: Antagonist activity at human TRPV1 channel expressed in human BEAS2B cells assessed as inhibition of […] by Fluo-4-AM dye based fluorescence assay; format: cell-based
Chain of Transient receptor potential cation channel subfamily V member 1 (Q8NER1 whole entry): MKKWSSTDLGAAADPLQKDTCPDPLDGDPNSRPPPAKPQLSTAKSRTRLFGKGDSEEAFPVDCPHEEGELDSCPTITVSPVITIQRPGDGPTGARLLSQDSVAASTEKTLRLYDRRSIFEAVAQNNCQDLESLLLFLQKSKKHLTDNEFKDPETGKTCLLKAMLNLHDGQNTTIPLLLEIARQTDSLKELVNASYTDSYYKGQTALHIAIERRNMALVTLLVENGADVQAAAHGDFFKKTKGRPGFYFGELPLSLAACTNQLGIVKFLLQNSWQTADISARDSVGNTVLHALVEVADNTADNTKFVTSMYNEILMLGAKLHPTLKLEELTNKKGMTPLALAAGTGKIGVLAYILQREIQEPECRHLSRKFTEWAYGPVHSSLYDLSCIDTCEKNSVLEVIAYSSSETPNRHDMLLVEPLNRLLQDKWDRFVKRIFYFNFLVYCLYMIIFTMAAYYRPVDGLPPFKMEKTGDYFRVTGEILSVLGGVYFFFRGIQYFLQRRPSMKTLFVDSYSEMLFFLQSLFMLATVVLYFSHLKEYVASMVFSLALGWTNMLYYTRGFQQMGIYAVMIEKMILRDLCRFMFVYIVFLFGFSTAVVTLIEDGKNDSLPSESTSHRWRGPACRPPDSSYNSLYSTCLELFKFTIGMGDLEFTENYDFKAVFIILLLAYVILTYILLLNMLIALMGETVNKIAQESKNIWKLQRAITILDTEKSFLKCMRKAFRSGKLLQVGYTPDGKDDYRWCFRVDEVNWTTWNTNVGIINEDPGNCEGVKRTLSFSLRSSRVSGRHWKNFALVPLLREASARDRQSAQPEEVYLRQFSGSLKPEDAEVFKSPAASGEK

[3] = target: Transient receptor potential cation channel subfamily V member 4 (Homo sapiens, UniProt Q9HBA0); assay: Antagonist activity at human TRPV4 channel expressed in HEK293 cells assessed as inhibition of GSK1016790A-induced calcium flux by Fluo-4-AM dye based fluorescence assay; format: cell-based
Chain of Transient receptor potential cation channel subfamily V member 4 (Q9HBA0 whole entry): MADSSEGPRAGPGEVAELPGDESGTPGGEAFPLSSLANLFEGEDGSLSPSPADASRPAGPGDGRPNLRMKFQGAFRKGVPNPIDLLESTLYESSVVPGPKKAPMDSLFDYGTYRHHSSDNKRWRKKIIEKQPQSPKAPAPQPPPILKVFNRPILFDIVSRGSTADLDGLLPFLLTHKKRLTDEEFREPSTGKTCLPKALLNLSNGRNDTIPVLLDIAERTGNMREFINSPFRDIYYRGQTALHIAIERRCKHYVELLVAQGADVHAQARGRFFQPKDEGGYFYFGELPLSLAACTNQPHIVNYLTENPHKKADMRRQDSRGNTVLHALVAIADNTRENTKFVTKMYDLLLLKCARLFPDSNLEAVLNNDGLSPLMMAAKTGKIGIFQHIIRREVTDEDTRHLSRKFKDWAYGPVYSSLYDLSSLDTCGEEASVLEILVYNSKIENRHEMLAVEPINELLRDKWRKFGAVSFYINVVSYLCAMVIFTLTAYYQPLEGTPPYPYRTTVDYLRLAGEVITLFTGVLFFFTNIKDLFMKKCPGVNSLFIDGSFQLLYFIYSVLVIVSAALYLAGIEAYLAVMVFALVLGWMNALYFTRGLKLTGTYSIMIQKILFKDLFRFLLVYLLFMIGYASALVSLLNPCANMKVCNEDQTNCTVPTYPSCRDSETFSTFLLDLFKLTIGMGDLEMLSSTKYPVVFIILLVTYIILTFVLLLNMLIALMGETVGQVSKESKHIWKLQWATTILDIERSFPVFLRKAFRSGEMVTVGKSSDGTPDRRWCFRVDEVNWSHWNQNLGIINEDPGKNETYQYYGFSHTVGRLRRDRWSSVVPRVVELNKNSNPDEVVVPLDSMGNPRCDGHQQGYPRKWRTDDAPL
In short: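 HEK-293 cells stably overexpressing human TRPV4 were loaded with Fluo-4 AM for 60 min at 37 °C. Compounds were preincubated 30 min in LHC-9 containing 1 mM probenecid and 0.75 mM trypan red. GSK1016790A 0.03 µM was the agonist. Fluorescence change was normalized to the maximal agonist response, and IC50 came from 8-point curves with n=2–3.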

C/C=C(\C)[C@H]1C(C)=C[C@H]2C[C@@H](C)C[C@H]3C(=O)/C(=C\NCCO)C(=O)[C@]1(C)[C@H]23
IC50 [1]: 61.6 µM
MIC (Histoplasma capsulatum): 16 µg/mL (≈ 43.1 µM)
Activity (Candida albicans): inactive
Activity (Aspergillus fumigatus): inactive

C/C=C(\C)[C@H]1C(C)=C[C@H]2C[C@@H](C)C[C@@H](C(=O)O)[C@@H]2[C@@]1(C)C(=O)CCO
IC50 [1]: 18.5 µM
MIC (Histoplasma capsulatum): > 64 µg/mL
Activity (Candida albicans): inactive
Activity (Aspergillus fumigatus): inactive

CCC(C)n1ncn(-c2ccc(N3CCN(c4ccc(OCC5COC(Cn6cncn6)(c6ccc(Cl)cc6Cl)O5)cc4)CC3)cc2)c1=O (stereo not drawn) [ITRACONAZOLE]
MIC (Histoplasma capsulatum): 0.001 µg/mL (≈ 0.00142 µM)

C/C=C(\C)[C@H]1C(C)=C[C@H]2C[C@@H](C)C[C@@H](C(=O)O)[C@@H]2[C@@]1(C)C(=O)c1cccnc1
IC50 [2]: 81.6 µM
IC50 [3]: 45.9 µM
MIC (Histoplasma capsulatum): > 64 µg/mL
Activity (Candida albicans): inactive
Activity (Aspergillus fumigatus): inactive

C/C=C(\C)[C@H]1C(C)=C[C@H]2C[C@@H](C)C[C@H]3C(O)=C(C=O)C(=O)[C@]1(C)[C@H]23
MIC (Histoplasma capsulatum): 2 µg/mL (≈ 6.09 µM)
Activity (Candida albicans): inactive
Activity (Aspergillus fumigatus): inactive

C[C@@H]1[C@H](O)[C@@H](C)/C=C/C=C/C=C/C=C/C=C/C=C/C=C/[C@H](O[C@@H]2O[C@H](C)[C@@H](O)[C@H](N)[C@@H]2O)C[C@@H]2O[C@](O)(C[C@@H](O)C[C@@H](O)[C@H](O)CC[C@@H](O)C[C@@H](O)CC(=O)O[C@H]1C)C[C@H](O)[C@H]2C(=O)O [AMPHOTERICIN B]
MIC (Histoplasma capsulatum): 0.5 µg/mL (≈ 0.541 µM)
